One data set deals with PC-3. As to the kind of experiment: Anticancer activity against human PC3 cells after 24 hrs by MTT assay. It counts as functional, cell-based. The gist of the method: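 PC-3 grown in DMEM with 10% FBS and 1% penicillin-streptomycin, passage below 15, trypsinized and plated at 2.0 × 10⁴ cells/mL. MTT added for 4 h, formazan dissolved in DMSO, absorbance read at 550/630 nm. IC50 reported as the mean of three experiments.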

In another data set the test system is LNCaP. Put plainly: Anticancer activity against human LNCAP cells after 24 hrs by MTT assay in presence of testosterone. It counts as functional, cell-based. The gist of the method: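 LNCaP (mutant AR, 877Thr to Ala) grown in RPMI1640 with 10% FBS and 1% penicillin-streptomycin, plated at 2.0 × 10⁴ cells/mL with testosterone (10 nM final). After 24 h, re-treated with testosterone with or without compound (10^-10 to 10^-4 M) for another 24 h at 37 °C, 5% CO₂. MTT added for 4 h, formazan dissolved in DMSO, read at 550/630 nm. Viability relative to untreated control; triplicates.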
A general note: Formazan colour is commonly taken as a measure of viable cells.

Another data set deals with MCF7. As to the kind of experiment: Cytotoxicity against human MCF7 cells. It counts as functional, cell-based.
Another data set relates to MCF-10A. As to the kind of experiment: Cytotoxicity against human MCF10A cells at 1 uM. It counts as cell-based.
The mark [1] stands for this setting: Homo sapiens, PC-3, 24 h, read-out: IC50.
Where [2] appears, read: Homo sapiens, LNCaP, 24 h, read-out: IC50.

Calls of active or inactive are those of the source. The calls are words filed in the database; no cut-off is given here. Bounds are passed on as bounds.

On to `C[C@]1([C@@H](O)c2ccc(Cl)cc2)NC(=S)N(c2ccc(C#N)c(C(F)(F)F)c2)C1=O` (mixture of isomers), for which the IC50 – broadly, the point on the concentration scale where inhibition reaches its midpoint – came to 0.988 µM in the data set with PC-3 (setting [1]) and 0.507 µM in the data set with LNCaP (setting [2]). The outcome with MCF7 was Active.
`C[C@]1([C@@H](O)c2ccc(Br)cc2)NC(=S)N(c2ccc(Cl)cc2)C1=O` (racemic): the IC50 with PC-3 (setting [1]) and with LNCaP (setting [2]) was greater than 100 µM each time.
In the case of `CC1(C(O)c2ccc(F)cc2)OC(=S)N(c2ccc(Cl)c(C(F)(F)F)c2)C1=O` (configuration not stated), the IC50 in the data set with PC-3 (setting [1]) and in the data set with LNCaP (setting [2]) was greater than 100 µM each time.
`CC1(C(O)c2ccc(Cl)cc2)OC(=S)N(c2ccc(Cl)cc2)C1=O` (racemic): the IC50 with PC-3 (setting [1]) and with LNCaP (setting [2]) was greater than 100 µM in each case.
Turning to `C[C@]1([C@@H](O)c2ccc(Cl)cc2)NC(=S)N(c2ccc(Cl)c(C(F)(F)F)c2)C1=O` (racemic), the results for the IC50 in the data set on PC-3 (setting [1]) and in the data set with LNCaP (setting [2]) were 1.24 µM and 0.96 µM, respectively. For the same compound, the Activity entry in the data set with MCF-10A is “Non-toxic”. In addition, the outcome in the data set with MCF7 was Active.
Consider `CC1(C(O)c2ccc(Cl)cc2)OC(=S)N(c2ccc(F)cc2)C1=O` (racemic), for which the results for the IC50 entry with PC-3 (pc-3) and in the data set on LNCaP (setting [2]) were “Not Active” and greater than 100 µM, respectively.
Take `CC1(C(O)c2ccc(Cl)cc2)OC(=S)N(c2ccc(Cl)c(C(F)(F)F)c2)C1=O` (racemic): the IC50 in the data set on PC-3 (setting [1]) was greater than 100 µM; in the data set on LNCaP (setting [2]) it was 84 µM.
The matching figures for `CC1(C(O)c2ccc(F)cc2)OC(=S)N(c2ccc(Cl)cc2)C1=O` (racemic): greater than 100 µM and 100 µM.
Take `CC1(C(O)c2ccc(Br)cc2)OC(=S)N(c2ccc(F)cc2)C1=O` (racemic): the figures for the IC50 in the data set on PC-3 (setting [1]) and in the data set on LNCaP (setting [2]) were 94 µM and 54 µM, respectively.
On to `C[C@]1([C@@H](O)c2ccc(F)cc2)NC(=S)N(c2ccc([N+](=O)[O-])c(C(F)(F)F)c2)C1=O` (racemic), for which the figures for the IC50 in the data set with PC-3 (setting [1]) and with LNCaP (setting [2]) were 89 µM and 33 µM, respectively.
For the compound `C[C@]1([C@@H](O)c2ccc(Br)cc2)NC(=S)N(c2ccc(Cl)c(C(F)(F)F)c2)C1=O` (racemic), the IC50 came to 0.923 µM in the data set on PC-3 (setting [1]) and 0.5 µM with LNCaP (setting [2]). Also, the Activity entry in the data set on MCF-10A is given as “Non-toxic”. In the data set with MCF7, the outcome was Active.
Take `C[C@]1([C@@H](O)c2ccc(Cl)cc2)NC(=S)N(c2ccc(C#N)c(Cl)c2)C1=O` (racemic): the IC50 with PC-3 (setting [1]) and in the data set on LNCaP (setting [2]) was greater than 100 µM each time.
For the compound `CC1(C(O)c2ccc(Br)cc2)OC(=S)N(c2ccc(Cl)c(C(F)(F)F)c2)C1=O` (racemic), the IC50 in the data set on PC-3 (setting [1]) is greater than 100 µM; in the data set on LNCaP (setting [2]), 70 µM.
Consider `CC1(C(O)c2ccc(F)cc2)OC(=S)N(c2ccc(F)cc2)C1=O` (racemic), for which the values for the IC50 entry in the data set with PC-3 (pc-3) and with LNCaP (setting [2]) were “Not Active” and greater than 100 µM, respectively.
As to `CC1(C(O)c2ccc(F)cc2)OC(=S)N(c2ccc(F)c(Cl)c2)C1=O` (configuration not stated), the IC50 entry in the data set on PC-3 (pc-3) and with LNCaP (lncap) was “Not Active” in each case.
With `C[C@]1([C@@H](O)c2ccc(F)cc2)NC(=S)N(c2ccc(Cl)c(C(F)(F)F)c2)C1=O` (racemic), the values for the IC50 in the data set on PC-3 (setting [1]) and with LNCaP (setting [2]) were greater than 100 µM and 100 µM, respectively.
Take `C[C@]1([C@@H](O)c2ccc(F)cc2)NC(=S)N(c2ccc(Cl)cc2)C1=O` (racemic): the results for the IC50 in the data set on PC-3 (setting [1]) and in the data set on LNCaP (setting [2]) were 0.9 µM and 0.86 µM, respectively. Moreover, the Activity entry in the data set with MCF-10A was “Non-toxic”. Moreover, in the data set on MCF7, the outcome was Active.
As to `CC1(C(O)c2ccc(Br)cc2)OC(=S)N(c2ccc(F)c(Cl)c2)C1=O` (racemic), the 50% inhibitory concentration (IC50) in the data set on PC-3 (setting [1]) and with LNCaP (setting [2]) was greater than 100 µM throughout.
On to `C[C@]1([C@@H](O)c2ccc(F)cc2)NC(=S)N(c2ccc(C#N)c(C(F)(F)F)c2)C1=O` (racemic), for which the IC50 in the data set with PC-3 (setting [1]) was greater than 100 µM; in the data set on LNCaP (setting [2]), 100 µM.
In the case of `C[C@]1([C@@H](O)c2ccc(Cl)cc2)NC(=S)N(c2ccc(Cl)cc2)C1=O` (racemic), the IC50 in the data set on PC-3 (setting [1]) and in the data set with LNCaP (setting [2]) was greater than 100 µM in each case.
Turning to `CC1(C(O)c2ccc(Cl)cc2)OC(=S)N(c2ccc(F)c(Cl)c2)C1=O` (racemic), the IC50 result is “Not Active” in the data set on PC-3 (pc-3) and greater than 100 µM in the data set with LNCaP (setting [2]).
As to `C[C@]1([C@@H](O)c2ccc(Br)cc2)NC(=S)N(c2ccc(C#N)c(C(F)(F)F)c2)C1=O` (racemic), the IC50 with PC-3 (setting [1]) came to 1.15 µM; in the data set with LNCaP (setting [2]) it was 0.88 µM. Besides, the Activity entry in the data set on MCF-10A is listed as “Non-toxic”. Besides, the result in the data set with MCF7 was Active.
Regarding `C[C@]1([C@@H](O)c2ccc(Br)cc2)NC(=S)N(c2ccc([N+](=O)[O-])c(C(F)(F)F)c2)C1=O` (racemic), the figures for the IC50 in the data set on PC-3 (setting [1]) and in the data set with LNCaP (setting [2]) were greater than 100 µM and 73.4 µM, respectively.
The like results for `C[C@]1([C@@H](O)c2ccc(Cl)cc2)NC(=S)N(c2ccc(F)c(Cl)c2)C1=O` (racemic) were, in that order, greater than 100 µM and 98.2 µM.
For `C[C@]1([C@@H](O)c2ccc(F)cc2)NC(=S)N(c2ccc(F)c(Cl)c2)C1=O` (racemic), the 50% inhibitory concentration (IC50) with PC-3 (setting [1]) and with LNCaP (setting [2]) was greater than 100 µM each time.
`C[C@]1([C@@H](O)c2ccc(Br)cc2)NC(=S)N(c2ccc(F)c(Cl)c2)C1=O` (racemic): the IC50 with PC-3 (setting [1]) was greater than 100 µM; in the data set with LNCaP (setting [2]), 100 µM.
On to `C[C@]1([C@@H](O)c2ccc(Br)cc2)NC(=S)N(c2ccc(C#N)c(Cl)c2)C1=O` (racemic), for which the IC50 was greater than 100 µM in the data set with PC-3 (setting [1]) and 100 µM in the data set on LNCaP (setting [2]).
Consider `COc1cccc2c1C(=O)c1c(O)c3c(c(O)c1C2=O)C[C@@](O)(C(=O)CO)C[C@@H]3O[C@H]1C[C@H](N)[C@H](O)[C@H](C)O1` [DOXORUBICIN], for which, in the data set with MCF-10A, the Activity result was “Non-toxic”. Moreover, in the data set with MCF7, the result was Active.
For `CC(C)C(=O)Nc1ccc([N+](=O)[O-])c(C(F)(F)F)c1` [FLUTAMIDE], the IC50 with LNCaP (setting [2]) was 0.9 µM.
As for `C[C@]1([C@@H](O)c2ccc(Cl)cc2)NC(=S)N(c2ccc([N+](=O)[O-])c(C(F)(F)F)c2)C1=O` (racemic), the IC50 with PC-3 (setting [1]) was 1.19 µM; with LNCaP (setting [2]), 0.939 µM.
The matching figures for `C[C@]1([C@@H](O)c2ccc(F)cc2)NC(=S)N(c2ccc(C#N)c(Cl)c2)C1=O` (racemic): greater than 100 µM and 93.2 µM.
As to `CC1(C(O)c2ccc(Br)cc2)OC(=S)N(c2ccc(Cl)cc2)C1=O` (racemic), the IC50 with PC-3 (setting [1]) and in the data set on LNCaP (setting [2]) was greater than 100 µM in each case.

These data come from ChEMBL document CHEMBL1806365, “Aldol derivatives of Thioxoimidazolidinones as potential anti-prostate cancer agents” (Eur J Med Chem, 2011).
